{"source": "paper PMC10613959", "about": "(Toxicological Sciences, 2023)", "key": {"[1]": {"conditions": "pig skin, 24 h, skin surface washed at 8 h; mean; ref Sasson et al. (2009); cited from earlier work"}, "[2]": {"conditions": "human plasma, dermal, ref Schauer et al., 2006, cited from earlier work"}, "[3]": {"assay": "Skin absorption parameters", "set-up": "species or system human", "conditions": "Fitted", "procedure,_shortened": "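A skin model in GastroPlus TCAT started from in silico predicted values for the vehicle, stratum corneum, epidermis and dermis. Its diffusivities and partition coefficients were fitted to skin penetration data: receptor-fluid time course where available, plus skin wash and layer distribution. Parameters were adjusted to minimise model–data difference and then used in the human dermal model. Vehicle/water partitioning is formulation-specific.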"}, "[4]": {"assay": "Scaling of in vitro CLint to in vivo CLint and CLliver", "set-up": "species or system human", "conditions": "scaled from the mean in vitro CLint", "procedure,_shortened": "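Mean in vitro hepatocyte CLint was scaled to in vivo CLint (l/h) using a scaling factor: million cells per gram of liver × grams of liver weight. In vivo CLint was then converted to hepatic clearance with two variations of the well-stirred liver model.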"}, "[5]": {"assay": "PBK population simulation of plasma concentrations", "set-up": "species or system human", "procedure,_shortened": "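GastroPlus population simulations reproduced the clinical designs. Lotion or non-aerosol spray, 2 mg/cm2 over 75% body surface, once at 0 h on day 1 and 4 times daily at 2-h intervals on days 2–4 (mixed multiple-dose profile). Alternatively, a 4% formulation over 90% body surface, about 22 mg/kg bw, in 3 male and 3 female subjects. Simulated-mean/observed-mean ratios for Cmax and AUC0−t; 10th–90th percentiles generated.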"}, "[6]": {"assay": "Blood partitioning assay for Rbp", "format": "in vitro ADME", "conditions": "both, human", "procedure,_shortened": "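Fresh pooled mixed-gender human whole blood (lithium heparin) and reference plasma centrifuged from the same blood were each incubated with 5 µM test compound at 37°C, n = 3. Reactions were stopped at 0 and 60 min. Rbp was derived by LC-MS/MS from test compound concentration in control plasma versus whole-blood supernatant. Chlorthalidone 5 µM served as positive control.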"}, "human hepatocytes": {"test_system": "human hepatocytes", "assay": "Metabolic stability in primary human hepatocytes in suspension", "format": "in vitro ADME", "conditions": "human suspension hepatocytes; compared with Naloxone", "procedure,_shortened": "(§1)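 Cryopreserved human hepatocytes (5-donor pool, 0.8 × 10^6 cells/ml) in Williams E medium (25 mM HEPES, 2 mM L-glutamine) were incubated with test compound at 0.1, 1 and 10 µM, 37°C, n = 3. Sampled at 0, 15, 60, 90, 180 and 240 min; solvent ≤0.5% DMSO or 1% ACN. Heat-inactivated hepatocytes were the negative control. Parent loss was measured by LC-MS. CLint = −k·V (k, slope of log concentration vs time; V, incubation volume/cell number).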"}, "[7]": {"assay": "Metabolic stability in primary human hepatocytes in suspension", "format": "in vitro ADME", "conditions": "human, cryopreserved human hepatocytes in suspension (5 donor pool)", "procedure,_shortened": "as §1"}, "Cross filtration": {"assay": "Cross filtration", "format": "in vitro ADME", "conditions": "both, human, pooled human plasma", "procedure,_shortened": "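Modified cross-ultrafiltration: 10 µM test compound in pooled mixed-gender human plasma, 60 min at 37°C, n = 3, then ultrafiltered beside blank plasma. Each retentate was mixed into the partner filtrate and the regenerated samples analysed by LC-MS/MS. Warfarin 10 µM was positive control. Stability was checked at 60 min against non-incubated control. Recovery-corrected mean PPB from filtrate; Fup = 100 − PPB.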"}, "[8]": {"conditions": "ref Shand, 1976; cited from earlier work"}}, "note": "Where two headings read alike, the source gives them in different places.", "data": [{"molecule": "Cc1ccc(/C=C2/C(=O)C3(C)CCC2C3(C)C)cc1", "note": "(stereo not drawn) [4-MBC, 4-methylbenzylidene camphor]", "values": [{"measurement": "Dermal delivery (Epidermis + dermis + receptor fluid), 4-MBC", "setting": "[1]", "value": 3.17, "unit": "%"}, {"measurement": "Epidermis + Dermis, distribution of 4-MBC", "setting": "[1]", "value": 2.9, "unit": "%"}, {"measurement": "Receptor fluid, distribution of 4-MBC", "setting": "[1]", "value": 0.25, "unit": "%"}, {"measurement": "Skin excess, distribution of 4-MBC", "setting": "[1]", "value": 4.5, "unit": "%"}, {"measurement": "Total recovery, 4-MBC", "setting": "[1]", "value": 87.8, "unit": "%"}, {"measurement": "Total strips (1–40), distribution of 4-MBC", "setting": "[1]", "value": 80.1, "unit": "%"}, {"measurement": "Observed AUC0 − t, Geometric mean", "setting": "[2]; Female", "value": 485.6, "unit": "ng·h/mL"}, {"measurement": "Observed Cmax, Range", "setting": "[2]; Female", "value": "19.8 to 31.2", "unit": "ng/mL"}, {"measurement": "Observed AUC0 − t, Geometric mean", "setting": "[2]; Male", "value": 987.9, "unit": "ng·h/mL"}, {"measurement": "Observed Cmax, Range", "setting": "[2]; Male", "value": "19.8 to 83.9", "unit": "ng/mL"}, {"measurement": "Dermis diffusivity", "setting": "[3]", "value": "3.0E−08", "unit": "cm^2/s"}, {"measurement": "Dermis/water partition coefficient", "setting": "[3]", "value": "2.0E+00"}, {"measurement": "Epidermis/water partition coefficient", "setting": "[3]", "value": "1.0E+02"}, {"measurement": "Stratum corneum diffusivity", "setting": "[3]", "value": "6.1E−11", "unit": "cm^2/s"}, {"measurement": "Stratum corneum/water partition coefficient", "setting": "[3]", "value": "1.0E+03"}, {"measurement": "Vehicle diffusivity", "setting": "[3]", "value": "7.8E−06", "unit": "cm^2/s"}, {"measurement": "Vehicle/water partition coefficient", "setting": "[3]; vehicle/formulation specific", "value": "4.0E+04"}, {"measurement": "In vivo CLint scaled", "setting": "[4]", "value": 216, "unit": "l/h/kg liver"}, {"measurement": "AUC0 − t Fold Difference (Simulated Mean/Observed Mean)", "setting": "[5]; Female", "value": 0.8}, {"measurement": "Cmax Fold Difference (Simulated Mean/Observed Mean)", "setting": "[5]; Female", "value": 0.9}, {"measurement": "AUC0 − t Fold Difference (Simulated Mean/Observed Mean)", "setting": "[5]; Male", "value": 0.6}, {"measurement": "Cmax Fold Difference (Simulated Mean/Observed Mean)", "setting": "[5]; Male", "value": 0.6}, {"measurement": "blood plasma ratio at 60 min, 5 µM", "setting": "[6]", "value": 0.88}, {"measurement": "depletion in suspension hepatocytes", "setting": "human hepatocytes", "value": "medium to fast depletion"}, {"measurement": "hepatocyte CLint", "setting": "[7]", "value": 30, "unit": "µL/min/1e6 cells"}, {"measurement": "hepatocyte CLint at 0.1 µM", "setting": "[7]", "value": 34, "unit": "µL/min/1e6 cells"}, {"measurement": "hepatocyte CLint at 1 µM", "setting": "[7]", "value": 32.2, "unit": "µL/min/1e6 cells"}, {"measurement": "hepatocyte CLint at 10 µM", "setting": "[7]", "value": 23.8, "unit": "µL/min/1e6 cells"}, {"measurement": "fraction unbound at 60 min, 10 µM", "setting": "Cross filtration", "value": 0.0004}]}, {"molecule": "CC(C)NCC(O)COc1cccc2ccccc12", "note": "(stereo not drawn) [propranolol]", "values": [{"measurement": "bound to plasma", "setting": "[8]", "value": "90%–95"}]}]}
